Active and inactive are the calls of the source. The calls are words filed in the database; no cut-off is given here.
system: HepG2; assay: Induction of […] uptake in human HepG2 cells at 5 uM by DIL probe based fluorescence assay; format: functional, cell-based
How it was run: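 HepG2 cells (passages 4–11) in DMEM/10% FBS were treated with DMSO or compound at 5 µM, then given DiI-labelled human plasma LDL (20 µg/mL) for 3 h at 37 °C in the dark. After ice-cold PBS/0.4% albumin rinses, cell-bound dye was extracted with isopropanol and fluorescence read at 520–578 nm. Uptake rate is relative to DMSO. Positive control nagilactone B at 5 µM; n = 3.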

Compound	Activity
CC(=O)O[C@@H]1C[C@@]2(C)[C@@H]3CC=C4[C@@H](CC(=O)[C@H](O)C4(C)C)[C@]3(C)C(=O)C[C@]2(C)[C@H]1[C@@](C)(O)C(=O)/C=C/C(C)(C)OC(C)=O	inactive
CC(=O)OC(C)(C)/C=C/C(=O)[C@](C)(O)[C@H]1[C@H](O)C[C@@]2(C)[C@@H]3CC=C4[C@@H](C[C@H](OC5O[C@H](CO)[C@@H](O)[C@H](O)[C@H]5C)C(=O)C4(C)C)[C@]3(C)C(=O)C[C@]12C (stereo not given in full)	Active
CC(=O)OC(C)(C)CCC(=O)[C@](C)(O)[C@H]1[C@H](O)C[C@@]2(C)[C@@H]3CC=C4[C@@H](C[C@H](OC5O[C@H](CO)[C@@H](O)[C@H](O)[C@H]5C)C(=O)C4(C)C)[C@]3(C)C(=O)C[C@]12C (stereo not given in full)	Active
CC1(C)C(=O)[C@@H](O)C[C@@H]2C1=CC[C@@H]1[C@@]2(C)C(=O)C[C@]2(C)[C@@H]([C@@](C)(O)C(=O)C[C@@H](O)C(C)(C)O)[C@H](O)C[C@@]12C	Active
CC(C)(O)/C=C/C(=O)[C@](C)(O)[C@H]1[C@H](O)C[C@@]2(C)[C@@H]3CC=C4[C@@H](C=C(O)C(=O)C4(C)C)[C@]3(C)C(=O)C[C@]12C	Active
CC(=O)OC(C)(C)[C@H](O)CC(=O)[C@](C)(O)[C@H]1[C@H](O)C[C@@]2(C)[C@@H]3[C@@H](O)C=C4[C@@H](CC(=O)[C@@H](O)C4(C)C)[C@]3(C)C(=O)C[C@]12C	Active
CC1(C)C(=O)[C@@H](O)C[C@@H]2C1=CC[C@@H]1[C@@]2(C)C(=O)C[C@]2(C)[C@@H]([C@@](C)(O)C(=O)C[C@H](O)C(C)(C)O)[C@H](O)C[C@@]12C	Active
CC(=O)O[C@@H]1C[C@@]2(C)[C@@H]3CC=C4[C@@H](CC(=O)[C@H](O)C4(C)C)[C@]3(C)C(=O)C[C@]2(C)[C@H]1[C@@](C)(O)C(=O)CCC(C)(C)OC(C)=O	inactive
CC(=O)OC1C[C@@H]2C(=CC(=O)[C@@H]3[C@@]2(C)C(=O)C[C@]2(C)[C@@H]([C@@](C)(O)C(=O)CCC(C)(C)OC(C)=O)[C@H](OC(C)=O)C[C@@]32C)C(C)(C)C1O (stereo not given in full)	Active
CC(C)(O)/C=C/C(=O)[C@](C)(O)[C@H]1[C@H](O)C[C@@]2(C)[C@@H]3CC=C4[C@@H](CC(O)C(=O)C4(C)C)[C@]3(C)C(=O)C[C@]12C (stereo not given in full)	Active
CC(=O)OC(C)(C)CCC(=O)[C@](C)(O)[C@H]1[C@H](O)C[C@@]2(C)[C@@H]3[C@@H](O)C=C4[C@@H](C[C@H](O)C(=O)C4(C)C)[C@]3(C)C(=O)C[C@]12C	Active
CC(=O)OC(C)(C)/C=C/C(=O)[C@](C)(O)[C@H]1C(=O)C[C@@]2(C)[C@@H]3CC=C4[C@@H](C[C@H](O)C(=O)C4(C)C)[C@]3(C)C(=O)C[C@]12C	inactive
CC(=O)OC(C)(C)CCC(=O)[C@](C)(O)[C@H]1[C@H](O)C[C@@]2(C)[C@@H]3CC=C(C(C)(C)O)[C@@H](CC(=O)O)[C@]3(C)C(=O)C[C@]12C	Active
CC(=O)O[C@H]1C[C@@H]2C(=CC[C@@H]3[C@@]2(C)C(=O)C[C@]2(C)[C@@H]([C@@](C)(O)C(=O)CCC(C)(C)OC(C)=O)[C@H](OC(C)=O)C[C@@]32C)C(C)(C)C1=O	inactive
CC(=O)O[C@H]1C[C@@H]2C(=CC(=O)[C@@H]3[C@@]2(C)C(=O)C[C@]2(C)[C@@H]([C@@](C)(O)C(=O)/C=C/C(C)(C)OC(C)=O)[C@H](OC(=O)O)C[C@@]32C)C(C)(C)C1=O	Active
CC(=O)OC(C)(C)CCC(=O)[C@](C)(O)[C@H]1[C@H](OC(=O)c2ccccc2)C[C@@]2(C)[C@@H]3CC=C4[C@@H](C[C@H](OC(=O)c5ccccc5)C(=O)C4(C)C)[C@]3(C)C(=O)C[C@]12C	inactive
CC(C)(O)/C=C/C(=O)[C@](C)(O)[C@H]1[C@H](O)C[C@@]2(C)[C@@H]3CC=C4[C@@H](C[C@H](O)[C@@H](O)C4(C)C)[C@]3(C)C(=O)C[C@]12C	Active
CC(=O)OC(C)(C)/C=C/C(=O)[C@](C)(O)[C@H]1[C@H](O)C[C@@]2(C)[C@@H]3[C@@H](O)C=C4[C@@H](C[C@H](O)C(=O)C4(C)C)[C@]3(C)C(=O)C[C@]12C	Active
CC(C)(O)CCC(=O)[C@](C)(O)[C@H]1[C@H](O)C[C@@]2(C)[C@@H]3CC=C4[C@@H](C=C(O)C(=O)C4(C)C)[C@]3(C)C(=O)C[C@]12C	Active
CC(=O)OC(C)(C)CCC(=O)[C@](C)(O)[C@H]1C(=O)C[C@@]2(C)[C@@H]3CC=C4[C@@H](C[C@H](O)C(=O)C4(C)C)[C@]3(C)C(=O)C[C@]12C	inactive
CC(=O)OC(C)(C)CCC(=O)[C@](C)(O)[C@H]1[C@H](O)C[C@@]2(C)[C@@H]3[C@@H](O)C=C4[C@@H](CC(=O)[C@@H](O)C4(C)C)[C@]3(C)C(=O)C[C@]12C	Active
CC(=O)OC(C)(C)CCC(=O)[C@](C)(O)[C@H]1[C@H](O)C[C@@]2(C)[C@@H]3CC=C4[C@@H](C[C@H](OC(=O)CCC(=O)O)C(=O)C4(C)C)[C@]3(C)C(=O)C[C@]12C	inactive
CC(=O)OC(C)(C)/C=C/C(=O)[C@](C)(O)[C@H]1[C@H](O)C[C@@]2(C)[C@@H]3[C@@H](O)C=C4[C@@H](CC(=O)[C@H](O)C4(C)C)[C@]3(C)C(=O)C[C@]12C	Active

Compound	Activity
CCC(=O)O[C@H]1C[C@@H]2C(=CC[C@@H]3[C@@]2(C)C(=O)C[C@]2(C)[C@@H]([C@@](C)(O)C(=O)CCC(C)(C)OC(C)=O)[C@H](OC(=O)CC)C[C@@]32C)C(C)(C)C1=O	inactive
CO[C@H](CC(=O)[C@](C)(O)[C@H]1[C@H](O)C[C@@]2(C)[C@@H]3CC=C4[C@@H](C[C@H](O)C(=O)C4(C)C)[C@]3(C)C(=O)C[C@]12C)C(C)(C)O	Active
CC(=O)OC(C)(C)CCC(=O)[C@](C)(O)[C@H]1[C@H](O)C[C@@]2(C)[C@@H]3CC=C4[C@@H](CC(=O)OC4(C)C)[C@]3(C)C(=O)C[C@]12C	Active
CC(=O)OC(C)(C)/C=C/C(=O)[C@](C)(O)[C@H]1[C@H](O)C[C@@]2(C)[C@@H]3CC=C4[C@@H](C[C@H](O)C(=O)C4(C)C)[C@]3(C)C(=O)C[C@]12C	Active
CC(=O)O[C@H]1C[C@@H]2C(=CC[C@@H]3[C@@]2(C)C(=O)C[C@]2(C)[C@@H]([C@@](C)(O)C(=O)/C=C/C(C)(C)OC(C)=O)[C@H](OC(=O)O)C[C@@]32C)C(C)(C)C1=O	inactive
CC1(C)C(=O)[C@@H](O)C[C@@H]2C1=C[C@H](O)[C@@H]1[C@@]2(C)C(=O)C[C@]2(C)[C@@H](C=O)[C@H](O)C[C@@]12C	Active
CC(=O)OC(C)(C)CCC(=O)[C@](C)(O)[C@H]1[C@H](O)C[C@@]2(C)[C@@H]3CC=C4[C@@H](C[C@H](OC(=O)c5ccccc5)C(=O)C4(C)C)[C@]3(C)C(=O)C[C@]12C	inactive
CC(=O)OC(C)(C)CCC(=O)[C@](C)(O)[C@H]1C(=O)C[C@@]2(C)[C@@H]3CC=C4[C@@H](CC(=O)C(=O)C4(C)C)[C@]3(C)C(=O)C[C@]12C	inactive
CC(C)(O)CCC(=O)[C@](C)(O)[C@H]1[C@H](O)C[C@@]2(C)[C@@H]3CC=C4[C@@H](C[C@H](O)C(=O)C4(C)C)[C@]3(C)C(=O)C[C@]12C	Active
CC(=O)OC(C)(C)CCC(=O)[C@](C)(O)[C@H]1[C@H](O)C[C@@]2(C)[C@@H]3CC=C(C(C)(C)C(=O)O)[C@@H](CC(=O)O)[C@]3(C)C(=O)C[C@]12C	Active
CC(=O)O[C@H]1C(=O)C[C@@H]2C(=CC[C@@H]3[C@@]2(C)C(=O)C[C@]2(C)[C@@H]([C@@](C)(O)C(=O)/C=C/C(C)(C)OC(C)=O)[C@H](O)C[C@@]32C)C1(C)C	inactive
CC(=O)OC(C)(C)/C=C/C(=O)[C@](C)(O)[C@H]1[C@H](O)C[C@@]2(C)[C@@H]3CC=C4[C@@H](CC(=O)[C@H](O)C4(C)C)[C@]3(C)C(=O)C[C@]12C	Active
CC(=O)O[C@@H]1C[C@@]2(C)[C@@H]3CC=C4[C@@H](CC(=O)[C@H](OC(C)=O)C4(C)C)[C@]3(C)C(=O)C[C@]2(C)[C@H]1[C@@](C)(O)C(=O)CCC(C)(C)OC(C)=O	inactive
CC(=O)OC(C)(C)CCC(=O)[C@](C)(O)[C@H]1[C@H](O)C[C@@]2(C)[C@@H]3[C@@H](O)C=C4[C@@H](CC(=O)[C@H](O)C4(C)C)[C@]3(C)C(=O)C[C@]12C	Active
CC(=O)OC(C)(C)/C=C/C(=O)[C@](C)(O)[C@H]1[C@H](OC(=O)c2ccccc2)C[C@@]2(C)[C@@H]3CC=C4[C@@H](C[C@H](OC(=O)c5ccccc5)C(=O)C4(C)C)[C@]3(C)C(=O)C[C@]12C	inactive
CC(=O)O[C@@H]1C[C@@]2(C)[C@@H]3CC=C4[C@@H](CC(=O)[C@H](OC(C)=O)C4(C)C)[C@]3(C)C(=O)C[C@]2(C)[C@H]1[C@@](C)(O)C(=O)/C=C/C(C)(C)OC(C)=O	inactive
CC(=O)O[C@@H]1C[C@@]2(C)[C@@H]3CC=C4[C@@H](C[C@H](O)C(=O)C4(C)C)[C@]3(C)C(=O)C[C@]2(C)[C@H]1[C@@](C)(O)C(=O)/C=C/C(C)(C)OC(C)=O	inactive
CC(=O)OC(C)(C)/C=C/C(=O)[C@](C)(O)[C@H]1[C@H](O)C[C@@]2(C)[C@@H]3CC=C4[C@@H](C[C@H](OC(=O)c5ccccc5)C(=O)C4(C)C)[C@]3(C)C(=O)C[C@]12C	inactive
CC(=O)OC(C)(C)/C=C/C(=O)[C@](C)(O)[C@H]1C(=O)C[C@@]2(C)[C@@H]3CC=C4[C@@H](CC(=O)C(=O)C4(C)C)[C@]3(C)C(=O)C[C@]12C	inactive
CO[C@@H](CC(=O)[C@](C)(O)[C@H]1[C@H](O)C[C@@]2(C)[C@@H]3CC=C4[C@@H](C[C@H](O)C(=O)C4(C)C)[C@]3(C)C(=O)C[C@]12C)C(C)(C)O	Active
CC(=O)O[C@H]1C[C@@H]2C(=CC[C@@H]3[C@@]2(C)C(=O)C[C@]2(C)[C@@H]([C@@](C)(O)C(=O)/C=C/C(C)(C)OC(C)=O)[C@H](O)C[C@@]32C)C(C)(C)C1=O	inactive
CC(=O)OC(C)(C)CCC(=O)[C@](C)(O)[C@H]1[C@H](O)C[C@@]2(C)[C@@H]3CC=C4[C@@H](C[C@H](O)C(=O)C4(C)C)[C@]3(C)C(=O)C[C@]12C	Active

Reference: ChEMBL document CHEMBL4673342, “Lipid-Lowering Activities of Cucurbitacins Isolated from Trichosanthes cucumeroides and Their Synthetic Derivatives” (2020)
